# In ChEMBL document CHEMBL5512639, “Insights from structure-activity relationships and the binding mode of peptidic α-ketoamide inhibitors of the malaria drug target subtilisin-like SUB1” (Eur J Med Chem, 2024):
# Active and inactive are the calls of the source. The rule behind the calls is not given here. Numbered stars: 1 amine (or outer) side, 2 acyl side, 3 side chain; on linkers, the order of the positions; unused ones are H or OH. Square brackets hold non-standard residues; d marks the D form. Peptide text beside a SMILES is read from it. * marks the point of attachment. Ala(1H-tetrazol-5-yl) = N[C@@H](Cc1nnn[nH]1)C(=O)O; Abu(4,4,4-F3) = N[C@@H](CC(F)(F)F)C(=O)O; Gly(cPent) = N[C@H](C(=O)O)C1CCCC1; X1 = C[C@H](N[*:1])C(=O)C(=O)[*:2]; Nva(3-Et) = CCC(CC)[C@H](N)C(=O)O; Pyrazinecarbonyl = O=C(c1cnccn1)*; tBuAla = CC(C)(C)C[C@H](N)C(=O)O; NMeL = CN[C@@H](CC(C)C)C(=O)O; αMeL = CC(C)C[C@](C)(N)C(=O)O; Phg = N[C@H](C(=O)O)c1ccccc1; Tle = CC(C)(C)[C@H](N)C(=O)O; hSer = N[C@@H](CCO)C(=O)O; Dab = NCC[C@H](N)C(=O)O; Abu = CC[C@H](N)C(=O)O; Dap = NC[C@H](N)C(=O)O; Aib = CC(C)(N)C(=O)O; Dha = C=C(N)C(=O)O; Sar = CNCC(=O)O; OAll = C=CCO*
# Assays:
# [1] = Inhibition of full length recombinant Plasmodium vivax SUB1 expressed in Drosophila S2 cells using Dabsyl-KLVGADDV-SLA-EDANS as substrate measured every 2 mins for 1 hr by FRET assay
# Plasmodium falciparum = assay: Antiparasitic activity against Plasmodium falciparum infected in human Erythrocyte assessed as inhibition of merozoite egress from human Erythrocyte at 100 uM measured for 8 hrs by flow cytometry analysis relative to control; assay type: functional
# Outline: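 P. falciparum cultured in human RBCs, RPMI 1640 with 25 mM HEPES, 2.5% Albumax II, 100 μM hypoxanthine, 37 °C, 5% O2/5% CO2. Sorbitol-synchronized, plasmion-enriched late schizonts at 2% hematocrit, 1% parasitemia exposed to compound for 8 h. Fixed in glutaraldehyde, permeabilized, RNase-treated, stained with YOYO-1. Ring parasitemia by flow cytometry (100,000 events) vs DMSO. Triplicate; IC50 from 16 concentrations, 180 to 0.8 μM.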
SMILES,IC50 [1],inhibition (Plasmodium falciparum),inhibition at 100 µM (Plasmodium falciparum)
C=CCOC(=O)CC[C@H](NC(=O)[C@H](CC(=O)O)NC(=O)C(=O)[C@H](C)NC(=O)C(=C)NC(=O)[C@@H](NC(=O)[C@@H](NC(C)=O)[C@@H](C)CC)[C@@H](C)O)C(N)=O (Ac-IT[Dha][X1]DE(OAll)-NH2),330 nM,inactive,
"C=CCOC(=O)CC[C@H](NC(=O)[C@H](CC(=O)O)NC(=O)C(=O)[C@H](C)NC(=O)[C@H](CC(F)(F)F)NC(=O)[C@@H](NC(=O)[C@@H](NC(C)=O)[C@@H](C)CC)[C@@H](C)O)C(N)=O (Ac-IT[Abu(4,4,4-F3)][X1]DE(OAll)-NH2)",3600 nM,,
CC[C@H](C)[C@H](NC(C)=O)C(=O)N[C@H](C(=O)N[C@@H](C)C(=O)N[C@@H](C)C(=O)C(=O)N[C@@H](Cc1nnn[nH]1)C(N)=O)[C@@H](C)O (Ac-ITA[X1][Ala(1H-tetrazol-5-yl)]-NH2),1770 nM,inactive,
C=CCOC(=O)CC[C@H](NC(=O)[C@H](CC(=O)O)NC(=O)C(=O)[C@H](C)NC(=O)[C@H](C)NC(=O)[C@H](Cc1c[nH]c2ccccc12)NC(=O)[C@@H](NC(C)=O)[C@@H](C)CC)C(N)=O (Ac-IWA[X1]DE(OAll)-NH2),240 nM,,5%
C=CCOC(=O)CC[C@H](NC(=O)[C@H](CC(=O)O)NC(=O)C(=O)[C@H](C)NC(=O)[C@@H](C)NC(=O)[C@@H](NC(=O)[C@@H](NC(C)=O)C1CCCC1)[C@@H](C)O)C(N)=O,,inactive,
C=CCOC(=O)CC[C@H](NC(=O)[C@H](CC(=O)O)NC(=O)C(=O)[C@H](C)NC(=O)[C@H](C)NC(=O)[C@H](CCNC(=O)c1cnccn1)NC(=O)[C@@H](NC(C)=O)[C@@H](C)CC)C(N)=O (Ac-I[Dab](Pyrazinecarbonyl)A[X1]DE(OAll)-NH2),390 nM,,10%
C=CCOC(=O)CC[C@H](NC(=O)[C@H](CC(=O)O)NC(=O)C(=O)[C@H](C)NC(=O)[C@H](C)NC(=O)[C@H](CCCCN)NC(=O)[C@@H](NC(C)=O)[C@@H](C)CC)C(N)=O (Ac-IKA[X1]DE(OAll)-NH2),140 nM,,9%
C=CCOC(=O)CC[C@H](NC(=O)[C@H](CC(=O)O)NC(=O)C(=O)[C@H](CNC(C)=O)NC(=O)[C@H](C)NC(=O)[C@@H](NC(=O)[C@@H](NC(C)=O)[C@@H](C)CC)[C@@H](C)O)C(N)=O,23100 nM,,
C=CCOC(=O)CC[C@H](NC(=O)[C@H](CC(=O)O)NC(=O)C(=O)[C@H](C)NC(=O)[C@H](CC)NC(=O)[C@@H](NC(=O)[C@@H](NC(C)=O)[C@@H](C)CC)[C@@H](C)O)C(N)=O (Ac-IT[Abu][X1]DE(OAll)-NH2),350 nM,,
C=CCOC(=O)CC[C@H](NC(=O)[C@H](CCC(=O)O)NC(=O)C(=O)[C@H](C)NC(=O)[C@H](C)NC(=O)[C@@H](NC(=O)[C@@H](NC(C)=O)[C@@H](C)CC)[C@@H](C)O)C(N)=O (Ac-ITA[X1]EE(OAll)-NH2),2900 nM,,
C=CCOC(=O)CC[C@H](NC(=O)[C@H](CC(=O)O)NC(=O)C(=O)[C@H](C)NC(=O)[C@H](CO)NC(=O)[C@@H](NC(=O)[C@@H](NC(C)=O)C1CCCC1)[C@@H](C)O)C(N)=O (Ac-[Gly(cPent)]TS[X1]DE(OAll)-NH2),500 nM,inactive,
C=CCOC(=O)CC[C@H](NC(=O)[C@H](CC(=O)O)NC(=O)C(=O)[C@H](C)NC(=O)C(C)(C)NC(=O)[C@@H](NC(=O)[C@@H](NC(C)=O)C1CCCC1)[C@@H](C)O)C(N)=O (Ac-[Gly(cPent)]T[Aib][X1]DE(OAll)-NH2),> 100000 nM,inactive,
C=CCOC(=O)CC[C@H](NC(=O)[C@H](CO)NC(=O)C(=O)[C@H](C)NC(=O)[C@H](C)NC(=O)[C@@H](NC(=O)[C@@H](NC(C)=O)[C@@H](C)CC)[C@@H](C)O)C(N)=O (Ac-ITA[X1]SE(OAll)-NH2),41800 nM,,
C=CCOC(=O)CC[C@H](NC(=O)[C@H](CC(=O)O)NC(=O)C(=O)[C@H](C)NC(=O)[C@H](C)NC(=O)[C@H](CC(C)C)N(C)C(=O)[C@@H](NC(C)=O)C1CCCC1)C(N)=O (Ac-[Gly(cPent)][NMeL]A[X1]DE(OAll)-NH2),13200 nM,,
C=CCOC(=O)CC[C@H](NC(=O)[C@H](CC(=O)O)NC(=O)C(=O)[C@H](C)NC(=O)[C@H](C)NC(=O)[C@H](C)NC(=O)[C@@H](NC(C)=O)C1CCCC1)C(N)=O (Ac-[Gly(cPent)]AA[X1]DE(OAll)-NH2),58400 nM,inactive,
CC[C@H](C)[C@H](NC(C)=O)C(=O)N[C@H](C(=O)N[C@@H](C)C(=O)N[C@@H](C)C(=O)C(=O)N[C@@H](CC(=O)O)C(N)=O)[C@@H](C)O (Ac-ITA[X1]D-NH2),170 nM,,3%
C=CCOC(=O)CC[C@H](NC(=O)[C@H](CC(=O)O)NC(=O)C(=O)[C@H](C)NC(=O)[C@H](C)NC(=O)[C@@H](NC(=O)[C@H](CC(C)(C)C)NC(C)=O)[C@@H](C)O)C(N)=O (Ac-[tBuAla]TA[X1]DE(OAll)-NH2),390 nM,inactive,
C=CCOC(=O)CC[C@H](NC(=O)[C@H](CC(=O)O)NC(=O)C(=O)[C@H](C)NC(=O)[C@H](C)NC(=O)[C@@H](NC(=O)[C@@H](NC(C)=O)c1ccccc1)[C@@H](C)O)C(N)=O (Ac-[Phg]TA[X1]DE(OAll)-NH2),220 nM,,9%
C=CCOC(=O)CC[C@H](NC(=O)[C@H](CC(=O)O)NC(=O)C(=O)[C@H](C)NC(=O)CNC(=O)[C@@H](NC(=O)[C@@H](NC(C)=O)[C@@H](C)CC)[C@@H](C)O)C(N)=O (Ac-ITG[X1]DE(OAll)-NH2),1280 nM,,
C=CCOC(=O)CC[C@H](NC(=O)[C@H](CC(=O)O)NC(=O)C(=O)[C@H](C)NC(=O)CN(C)C(=O)[C@@H](NC(=O)[C@@H](NC(C)=O)C1CCCC1)[C@@H](C)O)C(N)=O (Ac-[Gly(cPent)]T[Sar][X1]DE(OAll)-NH2),4700 nM,,
C=CCOC(=O)CC[C@H](NC(=O)[C@H](CC(=O)O)NC(=O)C(=O)[C@H](C)NC(=O)[C@H](C)NC(=O)[C@@H](NC(=O)[C@@H](NC(C)=O)C(C)(C)C)[C@@H](C)O)C(N)=O (Ac-[Tle]TA[X1]DE(OAll)-NH2),210 nM,,4%
C=CCOC(=O)CC[C@H](NC(=O)[C@H](CC(=O)O)NC(=O)C(=O)[C@H](C)NC(=O)[C@H](C)NC(=O)[C@](C)(CC(C)C)NC(=O)[C@@H](NC(C)=O)C1CCCC1)C(N)=O (Ac-[Gly(cPent)][αMeL]A[X1]DE(OAll)-NH2),5670 nM,inactive,
C=CCOC(=O)CC[C@H](NC(=O)[C@H](CC(=O)O)NC(=O)C(=O)[C@H](C)NC(=O)[C@H](C)NC(=O)[C@@H](NC(=O)[C@@H](NC(C)=O)C(CC)CC)[C@@H](C)O)C(N)=O (Ac-[Nva(3-Et)]TA[X1]DE(OAll)-NH2),460 nM,,8%
C=CCOC(=O)CC[C@H](NC(=O)[C@H](CCO)NC(=O)C(=O)[C@H](C)NC(=O)[C@H](C)NC(=O)[C@@H](NC(=O)[C@@H](NC(C)=O)[C@@H](C)CC)[C@@H](C)O)C(N)=O (Ac-ITA[X1][hSer]E(OAll)-NH2),38800 nM,,
C=CCOC(=O)CC[C@H](NC(=O)[C@H](CC(=O)O)NC(=O)C(=O)[C@H](CNC(C)=O)NC(=O)[C@H](C)NC(=O)[C@@H](NC(=O)[C@@H](NC(C)=O)C1CCCC1)[C@@H](C)O)C(N)=O,2390 nM,inactive,
C=CCOC(=O)CC[C@H](NC(=O)[C@H](CC(=O)O)NC(=O)C(=O)[C@H](C)NC(=O)[C@H](CN)NC(=O)[C@@H](NC(=O)[C@@H](NC(C)=O)[C@@H](C)CC)[C@@H](C)O)C(N)=O (Ac-IT[Dap][X1]DE(OAll)-NH2),13200 nM,,
